Screening results as filed in PubChem.
Most compounds without a hit are left out; they make up all but 3% or so of the library.
CASP6 VEID inh: human caspase-6 inhibitors, primary screen, biochemical, VEID-R110 fluorescence, single point, set 2; P55212; purified caspase-6, Z-VEID-R110 cleavage fluorescence; inhibition, % at 12.5 µM; 0.53% of 350,000 active; AID 686996, 2013;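 active means mean inhibition across replicates at least about 35%, with every replicate also reaching that limit, limit read from the data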;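 further: 0% = median of neutral control wells and 100% = no fluorescence left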
Target sequence (P55212 24-179 limits assumed): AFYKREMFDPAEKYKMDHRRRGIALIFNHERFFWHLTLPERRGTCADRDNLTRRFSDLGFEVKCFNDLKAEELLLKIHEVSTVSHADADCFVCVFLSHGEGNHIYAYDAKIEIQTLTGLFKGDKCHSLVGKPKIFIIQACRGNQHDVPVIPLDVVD
Target sequence (P55212 194-293 limits assumed): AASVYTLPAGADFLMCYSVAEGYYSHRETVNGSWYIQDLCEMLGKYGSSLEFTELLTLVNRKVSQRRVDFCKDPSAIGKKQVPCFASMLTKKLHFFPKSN
Wnt bcat act: Wnt/beta-catenin pathway activators, primary screen, cell-based, plate reader, single point | 1.2% of 300,000 active | Wnt/beta-catenin reporter cell assay, activator | activation, % at 9.35 µM; in the data active means activation above about 30%, passing the limit was not always enough;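 further: 0% = neutral control wells and 100% = positive control wells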
NSD2 inh: NSD2 histone methyltransferase inhibitors, primary screen, biochemical, AlphaScreen, single concentration, set 2. NSD2 peptide methylation, 120 min. inhibition, % at 12.5 µM. 0.54% of 310,000 active. Histone-lysine N-methyltransferase NSD2 (Homo sapiens), O96028; in the data active means inhibition above about 50%
esBAF inh: Bmi1 luciferase reporter increase in mESCs, primary screen, esBAF inhibitor project, mouse ES cells, Bmi1 luciferase knock-in, single point. 24 h; 100% = twice the neutral-well signal. reporter increase, % at 12.5 µM. 2% of 350,000 active; in the data active means activation above about 40%;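 further: 0% = median of the plate's neutral control wells and 100% = double that signal; a rise in the Bmi1 reporter signal indicates esBAF inhibition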
XiGFP reactiv: activators of inactive X chromosome reactivation, primary screen, imaging, XiGFP fibroblasts, GFP high-content imaging, set 2 | XiGFP mouse fibroblasts, % GFP-positive cells imaging, 3 d; cells co-treated with 5-aza-dC sensitizer; scaled so ellipticine positive control = 100% | activation, % at 7.58 µM | 0.055% of 360,000 active | AID 743238, 2013;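 active means mean normalized replicate activation at least 10% and every replicate at or above 10%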;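 further: 0% = median of on-plate neutral control wells and 100% = ellipticine 6 µM median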
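System: 68-5-11 XiGFP fibroblast line; Timing: 3 days compound exposure; Compound dosing: one concentration, pinned; Benchmarks: positive control ellipticine, 6 µM final; Buffer or medium: DMEM containing 5-aza-dC.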
MITF TRPM1 HTS: activators of MITF-driven TRPM1 promoter reporter, primary screen, cell-based, SK-MEL-5, luciferase, single point; 0.75% of 300,000 active; SK-MEL-5 TRPM1-promoter luciferase, 24 h; % of positive control, neutral wells = 0; activation, % at 12.5 µM;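 active means mean activation of at least 80% with every replicate also reaching 80%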;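 further: 0% = neutral control wells and 100% = parthenolide positive control wells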
* = called active by the depositor; ? = inconclusive; . = no result given.

SMILES	CASP6 VEID inh	Wnt bcat act	NSD2 inh	esBAF inh	XiGFP reactiv	MITF TRPM1 HTS
Cc1cc(C(=O)OCC(=O)NC2CCCC(C)C2C)c(C)o1 (configuration not stated)	-2	-3	0	-2	0	-2
CCn1c(C(=O)N2CCc3ccccc3C2)cc2oc3ccccc3c21	.	-3	5	-2	.	.
Cc1ccc2oc(C(=O)Nc3nnc(CC(C)C)s3)c(C)c2c1	-3	0	-1	.	0	26
CNC[C@@H]1OCCCC[C@H](C)Oc2ccc(NS(=O)(=O)c3ccc(C)cc3)cc2C(=O)N([C@H](C)CO)C[C@H]1C	-3	.	.	55*	0	.
CC(C)N=C1NN=C(c2cccs2)CS1	-2	4	-4	.	0	35
COc1ccc(CCNC(=O)COc2ccc([N+](=O)[O-])cc2)cc1	4	0	1	-7	0	-3
Cc1cc2c(Nc3ccc(O)cc3)ncnc2s1	-1	1	-1	4	0	.
CCOc1cc(C(=S)N2CCOCC2)ccc1OS(=O)(=O)c1ccccc1	.	.	0	-5	1	0
CC(=O)c1ccc(NC(=O)c2ccc3nc(C)sc3c2)cc1	-28	-3	1	49*	0	.
CC(=O)c1ccc(NC(=O)CCc2nnc3ccc(N4CCC5(CC4)OCCO5)nn23)cc1	-8	13	-9	54*	0	31
Cc1cc(NC(=O)c2noc3c2CCc2ccccc2-3)no1	-1	10	.	40	0	25
O=C(CN1C(=O)NC2(CCCCC2)C1=O)Nc1ccc2c(c1)OCCCO2	2	44*	-1	?	0	130*
CCN(CC)S(=O)(=O)c1ccc2c(c1)nc(-c1ccccn1)n2C	8	17	-3	60*	0	.
CN(C)CC(=O)N1[C@@H](CO)[C@@H](c2ccccc2)C12CN(C(=O)c1cccc(F)c1)C2	-6	.	.	.	0	.
C/C(=C\c1ccccc1)C(=O)Nc1ccc(Cl)cn1	0	33*	-8	8	0	.
CCCC(=O)Nc1ccc2c(c1)C(=O)N(C)C[C@@H](OC)[C@H](C)CN(CCc1ccccc1)[C@@H](C)CO2	0	.	.	2	1	.
COc1ccc2c3c(n(C)c2c1)[C@H](CO)N(CC1CC1)CC31CCN(C(=O)CN2CCOCC2)CC1	-4	.	.	.	0	.
CN1CCN(C(=O)c2cc3ccccc3[nH]2)CC1	0	1	-4	-4	0	-13
COc1ccc(/C=C2\COc3ccccc3C2=O)cc1OC	.	33*	10	.	0	-8
Cc1ccc(NC(=O)Nc2ccc3c(c2)OCO3)cc1F	-2	0	-1	.	0	126*
Cc1cc(-c2nnc(-c3cccc(Cl)c3)o2)no1	-1	53*	-3	.	0	.
CN1CC2([N+](=O)[O-])CC=C(OCCO)C([N+](=O)[O-])(C1)C2 (configuration not stated)	39*	13	-2	.	0	3
Cn1c(SCc2ccccc2Cl)nc2ccccc21	.	.	15	.	.	131*
COc1ccc(NC(=O)Nc2ccc3c(c2)CC(=O)N([C@@H](C)CO)C[C@@H](C)[C@H](CN(C)S(=O)(=O)c2c(C)noc2C)O3)cc1	5	.	.	0	0	.
CC(C)OC(=O)CSc1nnnn1-c1ccc2c(c1)OCCO2	.	10	-2	69*	.	52
S=C(NCc1ccco1)NCc1ccco1	52*	-2	2	.	0	-4
Cc1nc2ccc(-c3nc4ccccc4[nH]3)cc2[nH]1	2	?	.	.	0	55
